pIC50: −log10 of the molar value. Where “and” joins values, the source holds several entries; their conditions need not be identical. Equal values may be shown once. Calls of active or inactive are those of the source. The rule behind the calls is not given here.
Columns and labels:
[1] = In vitro antimalarial activity against chloroquine-sensitive NF54 strain of Plasmodium falciparum; assay type: functional
Outline: (§1)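 Run in quadruplicate with fitted concentration-response curves (R2 ≥0.985). Artemisinin was run as a concurrent control.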

Mus musculus [2] = experiment: In vivo antimalarial activity in mice (Mus musculus) against chloroquine-sensitive Plasmodium berghei N after subcutaneous administration; assay type: functional
Mus musculus [3] = experiment: In vivo antimalarial activity in mice (Mus musculus) against chloroquine-sensitive Plasmodium berghei N after oral administration; assay type: functional
Mus musculus [4] = experiment: Number of mice survived in a group of 18 mice after injecting single intraperitoneal dose of 1000 mg/kg (single dose of 250 mg/kg did not cause mice mortality); assay type: functional
Outline: (§2)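 Male CD-1 mice in groups of 18 received a single intraperitoneal dose (250, 500 or 1000 mg/kg) of the reference. Survival was scored. Clinical signs such as ruffled fur, hypoactivity and hunched posture were also recorded.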

Mus musculus [5] = experiment: Number of mice survived in a group of 18 mice after injecting single intraperitoneal dose of 500 mg/kg (single dose of 250 mg/kg did not cause mice mortality); assay type: functional; outline: as §2
Mus musculus [6] = experiment: In vivo antimalarial activity in mice (Mus musculus) against chloroquine-resistant Plasmodium yoelii species. NS after subcutaneous administration; assay type: functional
Mus musculus [7] = species on record: Mus musculus; experiment: Dose at which two mice demonstarted 100% survival and normal expected body weight gain after injecting with compound for 14 days; assay type: functional
Outline: (§3)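 Male CD-1/ICR mice in groups of at least 4, given a single intramuscular injection into rear-limb muscle (at most 0.05 mL per site). Test articles were dissolved or suspended at 5% in sesame oil; a vehicle group was included. Doses ranged from 85 to about 400 mg/kg. Survival and body weight gain were followed for 14 days.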

Mus musculus [8] = experiment: In vivo antimalarial activity in mice (Mus musculus) against chloroquine-resistant Plasmodium yoelii species. NS after subcutaneous administration; NA means Inactive at 30 mg/kg/day; assay type: functional, organism-based
Mus musculus [9] = species on record: Mus musculus; experiment: Dose at which all the mice (from 4 groups) demonstarted 100% survival and normal expected body weight gain after injecting with compound for 14 days; assay type: functional; outline: as §3
[10] = In vitro antimalarial activity against chloroquine-sensitive NF54 strain of Plasmodium falciparum (Experiment 1); assay type: functional; outline: as §1
[11] = In vitro antimalarial activity against chloroquine-sensitive NF54 strain of Plasmodium falciparum (Experiment 2); assay type: functional; outline: as §1

## CC1CCC2CC1OO[C@]2(C)CS(=O)(=O)c1ccccc1 (stereo not given in full)
[1]
  pIC50: 7.62

## CC1(O)CCC2CC1OO[C@]2(C)CS(=O)(=O)c1ccccc1 (stereo in doubt; 26a)
[1]
  pIC50: 6.92

## CC1(O)CCC2CC1OO[C@@]2(C)CS(=O)(=O)c1ccccc1 (stereo in doubt; 23a) [listing 1 of 2 here]
Mus musculus [2]
  ED50: >30 mg kg-1 5day-1
  ED90: >30 mg kg-1 5day-1
[1]
  pIC50: 7.26

## CC1=CCC2CC1OO[C@@]2(C)CSc1ccccc1 (stereo not given in full)
[1]
  pIC50: 6.03

## CC1(O)C2CC(CC1OC(=O)c1ccccc1)[C@@](C)(CS(=O)(=O)c1ccccc1)OO2 (stereo not given in full)
[1]
  pIC50: 6.77

## CC(=O)OC1(C)CCC2CC1OO[C@]2(C)CS(=O)(=O)c1ccccc1 (stereo in doubt; 45a)
[1]
  pIC50: 7.70

## C[C@@]12OC1CC1CC2OO[C@@]1(C)CS(=O)(=O)c1ccccc1 (stereo not given in full)
[1]
  pIC50: 7.04

## CC1(OC(=O)C(=O)N(Cc2ccccc2)Cc2ccccc2)CCC2CC1OO[C@]2(C)CS(=O)(=O)c1ccccc1 (stereo not given in full)
[1]
  pIC50: 7.09

## CC(=O)OC1(C)CCC2CC1OO[C@@]2(C)C[S+]([O-])c1ccccc1 (stereo not given in full)
[1]
  pIC50: 7.21 and 7.27

## CC1CCC2CC1OO[C@@]2(C)CS(=O)(=O)c1ccccc1 (stereo not given in full)
[1]
  pIC50: 7.77

## CO[C@H]1O[C@@H]2O[C@@]3(C)CC[C@H]4[C@H](C)CC[C@@H]([C@H]1C)[C@@]24OO3 [ARTEMETHER]
Mus musculus [3]
  ED50: 3.1 mg kg-1 5day-1
  ED90: 5 mg kg-1 5day-1
Mus musculus [2]
  ED50: 0.5 mg kg-1 5day-1
  ED90: 1.1 mg kg-1 5day-1
Mus musculus [4]
  No. of mice survived: 4
Mus musculus [5]
  No. of mice survived: 10

## CC1=CCC2CC1OO[C@@]2(C)CS(=O)(=O)c1ccccc1 (stereo not given in full)
[1]
  pIC50: 6.44

## CC1(O)CCC2CC1OO[C@@]2(C)C[S+]([O-])c1ccccc1 (stereo not given in full)
[1]
  pIC50: 6.82

## CC(=O)OC1(C)CCC2CC1OO[C@@]2(C)CS(=O)(=O)c1ccccc1 (stereo in doubt; 45d)
[1]
  pIC50: 6.66

## CC1(O)C2CC(C[C@H]1O)[C@@](C)(CS(=O)(=O)c1ccccc1)OO2 (stereo not given in full)
[1]
  pIC50: < 5.60

## CC1(O)CCC2CC1OO[C@]2(C)CS(=O)(=O)c1ccc(F)cc1 (stereo not given in full)
[1]
  pIC50: 7.28

## CC(=O)CC(=O)OC1(C)CCC2CC1OO[C@@]2(C)CS(=O)(=O)c1ccccc1 (stereo not given in full)
[1]
  pIC50: 7.34

## CC(=O)OC1(C)CCC2CC1OO[C@@]2(C)CS(=O)(=O)c1ccccc1 (stereo in doubt; 45b)
[1]
  pIC50: 7.74

## CC1(O)CCC2CC1OO[C@]2(C)C[S+]([O-])c1ccccc1 (stereo not given in full)
[1]
  pIC50: 6.09

## CC1(OC(=O)C(=O)N(Cc2ccccc2)Cc2ccccc2)CCC2CC1OO[C@@]2(C)CS(=O)(=O)c1ccccc1 (stereo not given in full)
[1]
  pIC50: 7.68

## CC(=O)OC1(C)CCC2CC1OO[C@]2(C)CS(=O)(=O)c1ccccc1 (stereo in doubt; 39b)
[1]
  pIC50: 7.77

## CC(C)=CCOC1(C)CCC2CC1OO[C@@]2(C)CS(=O)(=O)c1ccccc1 (stereo not given in full)
[1]
  pIC50: 7.46

## CC1(O)C2CC(C[C@H]1OC(=O)c1ccccc1)[C@](C)(CS(=O)(=O)c1ccccc1)OO2 (stereo not given in full)
[1]
  pIC50: 5.60

## COc1ccc(COC2(C)CCC3CC2OO[C@@]3(C)CS(=O)(=O)c2ccccc2)cc1 (stereo not given in full)
Mus musculus [6]
  ED50: 4.8 mg kg-1 5day-1
  ED90: 8.3 mg kg-1 5day-1
Mus musculus [2]
  ED50: 1.3 mg kg-1 5day-1
  ED90: 2.3 mg kg-1 5day-1
[1]
  pIC50: 7.85

## CCO[C@H]1O[C@@H]2O[C@@]3(C)CC[C@H]4[C@H](C)CC[C@@H]([C@H]1C)[C@@]24OO3 [ARTEMOTIL]
Mus musculus [7]
  Dose: 360 mg/kg
Mus musculus [2]
  ED50: 0.9 mg kg-1 5day-1
  ED90: 1.4 mg kg-1 5day-1

## CC(=O)CC(=O)OC1(C)CCC2CC1OO[C@]2(C)CS(=O)(=O)c1ccccc1 (stereo not given in full)
[1]
  pIC50: 7.14

## CC1(OC/C=C/c2ccccc2)CCC2CC1OO[C@@]2(C)CS(=O)(=O)c1ccccc1 (stereo not given in full)
[1]
  pIC50: 7.49

## CC1(O)CCC2CC1OO[C@@]2(C)CS(=O)(=O)c1ccccc1 (stereo in doubt; 23a) [listing 2 of 2 here]
Mus musculus [8]
  NA: Inactive at 30 mg/kg/day

## CC(=O)OC1(C)CCC2CC1OO[C@@]2(C)CS(=O)(=O)c1ccccc1 (stereo in doubt; 39a)
Mus musculus [6]
  ED50: 12.5 mg kg-1 5day-1
  ED90: 28 mg kg-1 5day-1
Mus musculus [2]
  ED50: 3.7 mg kg-1 5day-1
  ED90: 7.3 mg kg-1 5day-1
[1]
  pIC50: 7.77

## CCN(CC)CCCC(C)Nc1ccnc2cc(Cl)ccc12 (stereo not given) [CHLOROQUINE]
Mus musculus [6]
  ED50: 2.4 mg kg-1 5day-1
  ED90: 56 mg kg-1 5day-1
Mus musculus [3]
  ED50: 1.9 mg kg-1 5day-1
  ED90: 2.3 mg kg-1 5day-1
Mus musculus [2]
  ED50: 1 mg kg-1 5day-1
  ED90: 1.2 mg kg-1 5day-1

## CCCCS(=O)(=O)C[C@]1(C)OOC2CC1CC(OC(=O)c1ccccc1)C2(C)O (stereo not given in full)
[1]
  pIC50: 5.60

## CCOC(=O)C(=O)OC1(C)CCC2CC1OO[C@]2(C)CS(=O)(=O)c1ccccc1 (stereo not given in full)
[1]
  pIC50: 6.85

## CCCCS(=O)(=O)C[C@@]1(C)OOC2CC1CC(OC(=O)c1ccccc1)C2(C)O (stereo not given in full)
[1]
  pIC50: 6.30

## CC(=O)OC1(C)CCC2CC1OO[C@]2(C)CS(=O)(=O)c1ccccc1 (stereo in doubt; 45c)
[1]
  pIC50: 6.57

## CC1(OCc2ccccc2)CCC2CC1OO[C@@]2(C)CS(=O)(=O)c1ccccc1 (stereo not given in full)
Mus musculus [9]
  Dose: 380 mg/kg
Mus musculus [6]
  ED50: 1.3 mg kg-1 5day-1
  ED90: 3.8 mg kg-1 5day-1
Mus musculus [3]
  ED50: 10.5 mg kg-1 5day-1
  ED90: 115 mg kg-1 5day-1
Mus musculus [2]
  ED50: 0.8 mg kg-1 5day-1
  ED90: 1.7 mg kg-1 5day-1
[1]
  pIC50: 8.19

## C[C@@H]1CC[C@H]2[C@@H](C)C(=O)O[C@@H]3O[C@@]4(C)CC[C@@H]1[C@]32OO4 [ARTEMISININ]
Mus musculus [6]
  ED50: 5.8 mg kg-1 5day-1
  ED90: 10 mg kg-1 5day-1
Mus musculus [3]
  ED50: 5 mg kg-1 5day-1
  ED90: 14 mg kg-1 5day-1
Mus musculus [2]
  ED50: 0.95 mg kg-1 5day-1
  ED90: 2.5 mg kg-1 5day-1
[10]
  pIC50: 8.06
[11]
  pIC50: 8.05

## CC(=O)OC1(C)CCC2CC1OO[C@]2(C)C[S+]([O-])c1ccccc1 (stereo not given in full)
[1]
  pIC50: 7.40 and 7.85

## CC1(O)CCC2CC1OO[C@@]2(C)CS(=O)(=O)c1ccccc1 (stereo in doubt; 26b)
[1]
  pIC50: 7.02

## CC1(OCc2ccccc2)CCC2CC1OO[C@]2(C)CS(=O)(=O)c1ccccc1 (stereo not given in full)
Mus musculus [9]
  Dose: 380 mg/kg
Mus musculus [6]
  ED50: 1 mg kg-1 5day-1
  ED90: 3.1 mg kg-1 5day-1
Mus musculus [3]
  ED50: 4.2 mg kg-1 5day-1
  ED90: 23.5 mg kg-1 5day-1
Mus musculus [2]
  ED50: 0.43 mg kg-1 5day-1
  ED90: 1.3 mg kg-1 5day-1
[1]
  pIC50: 8.03

## COC(=O)CS(=O)(=O)C[C@]1(C)OOC2CC1CCC2(C)O (stereo not given in full)
[1]
  pIC50: < 5.60

## CC1(OC(=O)COc2ccccc2)CCC2CC1OO[C@@]2(C)CS(=O)(=O)c1ccccc1 (stereo not given in full)
[1]
  pIC50: 7.43

## C[C@@H]1C(=O)C[C@H]2C[C@@H]1OO[C@@]2(C)/C=C\c1ccc(C(F)(F)F)cc1C(F)(F)F [ARTEFLENE]
Mus musculus [3]
  ED50: 10.4 mg kg-1 5day-1
  ED90: 18 mg kg-1 5day-1
Mus musculus [2]
  ED50: 2.7 mg kg-1 5day-1
  ED90: 3.9 mg kg-1 5day-1
[1]
  pIC50: 7.15

## C[C@@H]1[C@H](OCc2ccc(C(=O)O)cc2)O[C@@H]2O[C@@]3(C)CC[C@@H]4[C@@H](C)CC[C@@H]1[C@]24OO3 [ARTELINIC ACID]
Mus musculus [2]
  ED50: 6.6 mg kg-1 5day-1
  ED90: 14 mg kg-1 5day-1

## CCOC(=O)C(=O)OC1(C)CCC2CC1OO[C@@]2(C)CS(=O)(=O)c1ccccc1 (stereo not given in full)
[1]
  pIC50: 6.77

## CC1(O)CCC2CC1OO[C@]2(C)CSC(c1ccccc1)(c1ccccc1)c1ccccc1 (stereo not given in full)
[1]
  pIC50: 7.14

## CC1(O)C2CC(C[C@H]1OC(=O)c1ccccc1)[C@@](C)(CS(=O)(=O)c1ccccc1)OO2 (stereo not given in full)
[1]
  pIC50: 6.09

## CC1(O)CCC2CC1OO[C@]2(C)CS(=O)(=O)c1ccccc1 (stereo in doubt; 23b)
[1]
  pIC50: 7.05

## CC1(O)CCC2CC1OO[C@@]2(C)CS(=O)(=O)c1ccc(F)cc1 (stereo not given in full)
[1]
  pIC50: 7.31

## CC1(O)C2CC(CC1OC(=O)c1ccccc1)[C@](C)(CS(=O)(=O)c1ccccc1)OO2 (stereo not given in full)
[1]
  pIC50: < 5.60

## CC1(O)CCC2CC1OO[C@@]2(C)CSC(c1ccccc1)(c1ccccc1)c1ccccc1 (stereo not given in full)
[1]
  pIC50: 6.82

## COC(=O)CS(=O)(=O)C[C@@]1(C)OOC2CC1CCC2(C)O (stereo not given in full)
[1]
  pIC50: < 5.60

## C=C1CCC2CC1OO[C@@]2(C)CS(=O)(=O)c1ccccc1 (stereo not given in full)
[1]
  pIC50: > 5.49

Source: ChEMBL document CHEMBL1144930, “A short synthesis and biological evaluation of potent and nontoxic antimalarial bridged bicyclic beta-sulfonyl-endoperoxides” (J Med Chem, 2003)
